Hits are enriched below; roughly 1.8% of the tested compounds scored in any of these assays.
NTR1 agonist: activates human neurotensin receptor 1. activation, % at 20 µM. NTR1-U2OS beta-arrestin-GFP spot imaging, agonist mode. 0.17% of 330,000 active;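 active means activation at or above 40% of the spot to cytoplasm intensity ratio, with at least 20 cells analyzed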;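 further: 0% = DMSO without peptide and 100% = 100 nM NTR1 peptide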
MC4R ag barr: human MC4R agonism via beta-arrestin | P32245 | U2OS MC4R beta-arrestin complementation, luminescence; percent of melanotan II response, DMSO zero | 0.98% of 360,000 active | activation, % at 8.9 µM;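 active means activation above a per-plate cutoff, the mean activation of sample wells on that plate plus 3 SD, cut at about 8% in these data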
Target sequence (P32245 whole entry, looked up): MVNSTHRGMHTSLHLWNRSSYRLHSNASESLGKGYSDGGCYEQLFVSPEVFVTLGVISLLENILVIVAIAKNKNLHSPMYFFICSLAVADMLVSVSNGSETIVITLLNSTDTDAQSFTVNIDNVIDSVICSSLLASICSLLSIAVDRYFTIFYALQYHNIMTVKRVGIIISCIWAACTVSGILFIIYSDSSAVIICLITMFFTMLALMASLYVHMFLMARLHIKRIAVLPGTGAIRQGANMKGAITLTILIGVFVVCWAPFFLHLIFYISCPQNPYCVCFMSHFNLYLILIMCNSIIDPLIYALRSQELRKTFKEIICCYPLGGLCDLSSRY
AI-2 QS mod: modulates the Vibrio harveyi AI-2 quorum sensing system. Vibrio harveyi JMH597 AI-2 luminescence/OD600 ratio, 9 h; hits give low values; strain lacks LuxN and CqsS sensors; 0 = neutral-control median. 0.4% of 300,000 active. activity change, % at 7.5 µM. AID 2094; in the data active means activity change below about -75%, passing the limit was not always enough;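 further: luminescence divided by OD600 gain over 9 h not by final OD600 alone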
MC4R antag cAMP: blocks human MC4R cAMP signaling. P32245. MC4R-expressing cells, MTII-stimulated cAMP, LANCE TR-FRET. inhibition, % at 6.5 µM. 0.48% of 360,000 active;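 active means inhibition above its plate's cutoff, the mean of tested wells on that plate plus 3 SD, cut at about 29% in these data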;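 further: 0% = Melanotan II alone and 100% = Melanotan II plus saturating MCL0020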
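Material: human MC4R-expressing U2OS cells. Probe or stimulus: Melanotan II challenge. Dosing: 6.5 µM single dose. Times: 30-min compound, 1-h challenge, 1-h detection, room temperature. Technique: TR-FRET with Eu-cAMP and labeled anti-cAMP, 671 nm. Replication: singlicate.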
MC4R barr conf: human MC4R beta-arrestin agonism confirmation; AID 602192; activation, % at 8.9 µM; 31% of 2,400 active; shares compounds with MC4R ag barr; U2OS MC4R beta-arrestin recruitment, luminescence; scaled DMSO 0%, Melanotan II 100%;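 active means mean activation across replicates above the hit cutoff set in the earlier primary screen, cut at about 8% in these data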
MOR-DOR barr ag: counter-screen for MC4R agonists: agonists of mu-delta opioid heterodimer. shares compounds with MC4R ag barr. U2OS PathHunter beta-arrestin, beta-gal luminescence; percent of deltorphin B response, DMSO zero. activation, % at 9.2 µM. 5.8% of 2,400 active;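 active means mean activation across replicates exceeds the hit threshold derived in the earlier primary screen, cut at about 18% in these data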;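 further: 100% = deltorphin B at 0.9 µM final and 0% = DMSO alone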
Starred values were filed as active, the others as inactive; . = no result given.

SMILES	NTR1 agonist	MC4R ag barr	AI-2 QS mod	MC4R antag cAMP	MC4R barr conf	MOR-DOR barr ag
CC(C)c1ccc(NC(=O)CSc2ncccc2C(=O)Oc2cccc([N+](=O)[O-])c2)cc1	4	20*	18	-14	17*	2
O=C(CCc1ccccc1)Nc1ccc(S(=O)(=O)NC2=NCCCCC2)cc1	6	-1	.	2	.	.
COc1ccc(NC(=O)COC(=O)c2ccc3c(c2)OCCO3)cc1OC	3	17*	.	14	9.0*	3
CC(C)n1c(O)c(/C=C2\C=Nc3ccccc32)sc1=Nc1ccccc1	13	13*	17	-4	-2	3
CC1(C(=O)OCC(=O)Nc2ccc(S(=O)(=O)N3CCOCC3)cc2)CC1(Cl)Cl (stereo not given)	2	-2	.	10	.	.
COc1cccc(/C=N/NC(=O)CCn2c3ccccc3c3ccccc32)c1	31	14*	21	2	4	7
Cc1cc(C)cc(C(=O)NCC(=O)NNC(=O)CSc2ccccc2F)c1	-1	0	.	-2	.	.
O=[N+]([O-])c1cc(-c2nc(-c3ccncc3)no2)cc([N+](=O)[O-])c1	1	-2	46	13	.	.
CC1CCc2sc(C(=O)Nc3nnc(SCc4ccc(F)cc4)s3)cc2C1 (stereo not given)	2	33*	12	3	12*	2
COc1cccc(Nc2nnc(SCC(=O)N(CC(C)C)CC(C)C)s2)c1	7	0	52	7	.	.
CC(NCC(=O)Nc1cc(S(=O)(=O)N2CCOCC2)ccc1Cl)c1ccc(Cl)cc1Cl (stereo not given)	3	1	9	13	.	.
O=S(=O)(Nc1ccc(Cc2ccncc2)cc1)c1cccs1	0	-1	9	13	.	.
Cc1cc(C=C2C(=O)c3ccccc3C2=O)c(C)n1C	1	21*	15	-6	0	10
COc1cccc(-c2cnc3c(NC(C)=O)cc(-c4cc(OC)c(OC)c(OC)c4)cn23)c1	.	29*	.	12	21*	1
O=C1/C(=C/c2ccc(F)cc2)SC(=S)N1Nc1ncc(C(F)(F)F)cc1Cl	0	9.9*	13	2	5	2
CNC(=S)N/N=C/c1c(C)nn(-c2cccc(Cl)c2)c1Cl	3	22*	1	-1	3	5
CCc1noc(C)c1C(=O)OCC(=O)NCc1ccccc1OC	0	-2	.	-6	.	.
O=C(NC(c1ccc(Cl)cc1)c1cccnc1)C1CCN(CCOc2ccc(Cl)cc2Cl)CC1 (stereo not given)	.	18*	.	4	30*	13
C=CCNC(=S)N/N=C/c1cn(-c2ccccc2)nc1-c1ccc(OC)cc1	8	15*	14	2	5	4
CC1CC(C)(C)CC2(C1)NC(=O)N(CC(=O)N(Cc1ccccc1)c1ccccc1)C2=O (stereo not given)	6	2	10	5	.	.
COc1cc(NC(=O)c2cc(-c3ccccc3)on2)cc(OC)c1OC	0	-2	12	-1	.	.
C=CCC[C@H](Cc1ccc(F)cc1)C(=O)OC[C@H](Cc1c[nH]c2ccccc12)NC(=O)[C@@H](CC=C)CC(=O)N[C@@H](CO)Cc1ccccc1	2	24*	.	8	15*	9
CS(=O)(=O)c1ccc(Cl)c(NC(=O)CNC(=O)c2ccc3c(c2)OCO3)c1	-1	-2	.	-1	.	.
CSc1ccccc1NC(=O)C1(C)CCN1C(=O)CCC1CCCC1 (stereo not given)	.	-2	.	2	.	.
O=C(CNC(=S)NC(=O)c1ccccc1Br)c1ccccc1	0	21*	3	1	0	4
SMILES	NTR1 agonist	MC4R ag barr	AI-2 QS mod	MC4R antag cAMP	MC4R barr conf	MOR-DOR barr ag
Clc1ccccc1-c1cnc2sc(NCc3ccc4c(c3)OCO4)nn12	.	22*	.	-5	13*	9
CCOc1ccc(NS(=O)(=O)c2ccc(C(=O)NC3CCC(O)CC3)cc2)cc1 (stereo not given)	1	0	-2	0	.	.
CC(C)CN1CCN(CCCOC(=O)Nc2cccc3ccccc23)CC1C (stereo not given)	.	0	.	-1	.	.
CN(C)c1ccc(/C=N/NC(=O)Cn2nnc3ccccc32)cc1	2	0	6	-6	.	.
CCOC(=O)c1c(C)[nH]c(C(=O)Cn2nnc(-c3ccccc3Cl)n2)c1C	2	2	10	4	.	.
Cc1ccc(-c2cc(C(=O)OCC(=O)Nc3cc(C)on3)c3ccccc3n2)c(C)c1	9	12*	.	19	4	6
Clc1cccc(-c2nc3nc4ccccc4nc3n2Cc2ccccc2)c1	7	24*	2	7	1	5
CN(CC(=O)Nc1ccccc1Br)C(=O)c1ccccc1OCc1ccccc1Cl	.	1	.	16	.	.
CC1=CC(C)(C)n2c(O)c(N=NC(N)=S)c3cccc1c32	0	11*	8	9	1	3
CC(C)c1ccc(NS(=O)(=O)c2ccc(-n3cccn3)cc2)cc1	10	13*	-20	3	17*	11
c1ccc(COc2ncnc3c2ncn3CCCNCC(c2ccccc2)c2ccccc2)cc1	.	13*	.	6	11*	30*
Cc1nc(NC(=O)CSc2nc3cccnc3n2Cc2ccccc2)sc1C	14	26*	20	-3	3	8
O=C(CCC1CCCCC1)Nc1ccccc1-c1ccccc1	2	3	36	12	.	.
Cc1ccc([N+](=O)[O-])cc1S(=O)(=O)Nc1ccc(C(=O)NCC2CCCO2)cc1 (stereo not given)	2	0	.	5	.	.
Cc1ccc(S(=O)(=O)N2CCCCC2)cc1NC(=O)COC(=O)c1cccn1C	0	-3	.	2	.	.
Cc1cc(OCC(=O)OCC(=O)NCc2cccs2)ccc1Cl	-1	-2	.	0	.	.
Cc1ccc(Sc2ccc(NC(=O)CCl)cc2)cc1C	6	19*	36	14	17*	6
Cc1cc(N2CCN(C(=O)c3ccco3)CC2)n2nc(-c3cccc(Cl)c3)cc2n1	10	26*	16	-7	31*	7
OCCN(CCO)c1ccc(C(c2ccccc2Cl)c2ccc(N(CCO)CCO)cc2Cl)c(Cl)c1	34	14*	35	9	9.6*	3
CCN1CCN(S(=O)(=O)c2ccc(Cl)c(C(=O)N(C)CC(=O)Nc3c(C)cccc3C)c2)CC1	.	0	.	6	.	.
CCc1c(C)c2ccc(OCC(=O)NCC3CCC(C(=O)O)CC3)cc2oc1=O (stereo not given)	-2	-1	21	21	.	.
C=C(C)c1cccc(C(C)(C)NC(=O)N(Cc2ccccc2)Cc2ccco2)c1	0	17*	14	1	-1	5
CC(=O)Nc1ccc(S(=O)(=O)NCCC(=O)Nc2cc(C)ccn2)cc1	0	3	18	20	.	.

Bioassay records deposited in PubChem BioAssay by several laboratories.
